Key:
Canis familiaris [1] = organism: Canis familiaris; experiment: Positive inotropic in the isolated papillary muscle of the dog.; assay type: functional, Canis lupus familiaris
Procedure, shortened: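 Right ventricular anterior papillary muscle with septum, from mongrel dogs (7–12 kg, pentobarbital 30 mg/kg iv). It was perfused at about 100 mmHg via the septal artery with blood from a heparinized donor dog and paced at 120/min (1 ms pulses, about 1.5× threshold). Isometric tension was recorded. Saline solutions were injected intra-arterially, with amrinone as reference. ED15 (15% rise in developed tension) was taken from log dose-response curves. Results are mean ± SEM (n = 7) or mean ± range (n = 2).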

Canis familiaris [2] = experiment: Inotropic activity determined by evaluating the % change in contractile force (CF) of right ventricle at a dose of 100 ug/kg administered intravenously […]; assay type: functional, Canis lupus familiaris, Heart right ventricle
Procedure, shortened: (§1)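 Mongrel dogs of either sex, 7–15 kg, anesthetized with sodium pentobarbital (30 mg/kg iv), open-chest, intubated and ventilated on room air. Compounds given intravenously. A femoral artery catheter with pressure transducer recorded SBP and DBP. dP/dtmax, right ventricular contractile force, cardiac output and heart rate were also recorded, as % change at each iv dose.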

Canis familiaris [3] = experiment: Inotropic activity determined by evaluating the % change in Diastolic Blood Pressure (DBP) at a dose of 30 ug/kg administered intravenously […]; assay type: functional, Canis lupus familiaris; procedure, shortened: as §1
Canis familiaris [4] = experiment: Inotropic activity determined by evaluating the % change in Heart Rate (HR) at a dose of 100 ug/kg administered intravenously […]; assay type: functional, Canis lupus familiaris; procedure, shortened: as §1
Canis familiaris [5] = experiment: Inotropic activity determined by evaluating the % change in Heart Rate (HR) at a dose of 30 ug/kg administered intravenously […]; assay type: functional, Canis lupus familiaris; procedure, shortened: as §1
Canis familiaris [6] = experiment: Inotropic activity determined by evaluating the % change in Cardiac out put (CO)at a dose of 30 ug/kg administered intravenously […]; assay type: functional, Canis lupus familiaris; procedure, shortened: as §1
Canis familiaris [7] = experiment: Inotropic activity determined by evaluating the % change in Diastolic Blood Pressure (DBP) at a dose of 100 ug/kg administered intravenously […]; assay type: functional, Canis lupus familiaris; procedure, shortened: as §1
Canis familiaris [8] = organism: Canis familiaris; experiment: Positive inotropic activity determined in the […](that produced 30% increase in dose- response curves [dP/dt(max)]); assay type: functional; details: Canis lupus familiaris
Procedure, shortened: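 In the anesthetized open-chest dog (mongrel, 7–15 kg, pentobarbital 30 mg/kg iv, ventilated on room air), compounds were given intravenously and LV dP/dtmax was recorded. The dose giving a 30% rise in dP/dtmax was read from the dose-response curves. Results are mean ± SEM (n = 3) or mean ± range (n = 2).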

Canis familiaris [9] = experiment: Inotropic activity determined by evaluating the % change in Systolic Blood Pressure (SBP) at a dose of 100 ug/kg administered intravenously […]; assay type: functional, Canis lupus familiaris, Muscle tissue; procedure, shortened: as §1
Canis familiaris [10] = experiment: Inotropic activity determined by evaluating the % change in contractile force (CF) of right ventricle at a dose of 30 ug/kg administered intravenously […]; assay type: functional, Canis lupus familiaris, Heart right ventricle; procedure, shortened: as §1
Canis familiaris [11] = experiment: Inotropic activity determined by evaluating the % change in Cardiac out put (CO)at a dose of 100 ug/kg administered intravenously […]; assay type: functional, Canis lupus familiaris; procedure, shortened: as §1
Canis familiaris [12] = experiment: Inotropic activity determined by evaluating the maximum rate of rise in left ventricular pressure at a dose of 100 ug/kg administered intravenously […]; assay type: functional, Canis lupus familiaris, Muscle tissue; procedure, shortened: as §1
Canis familiaris [13] = experiment: Inotropic activity determined by evaluating the maximum rate of rise in left ventricular pressure at a dose of 30 ug/kg administered intravenously […]; assay type: functional, Canis lupus familiaris, Muscle tissue; procedure, shortened: as §1
Canis familiaris [14] = experiment: Inotropic activity determined by evaluating the % change in Systolic Blood Pressure (SBP) at a dose of 30 ug/kg administered intravenously […]; assay type: functional, Canis lupus familiaris, Muscle tissue; procedure, shortened: as §1
Canis familiaris [15] = experiment: Inotropic activity determined by evaluating the % change in contractile force (CF) of right ventricle at a dose of 1000 ug/kg administered intravenously […]; assay type: functional, Canis lupus familiaris, Heart right ventricle; procedure, shortened: as §1
Canis familiaris [16] = experiment: Inotropic activity determined by evaluating the % change in Heart Rate (HR) at a dose of 1000 ug/kg administered intravenously […]; assay type: functional, Canis lupus familiaris; procedure, shortened: as §1
Canis familiaris [17] = experiment: Inotropic activity determined by evaluating the % change in Heart Rate (HR) at a dose of 300 ug/kg administered intravenously […]; assay type: functional, Canis lupus familiaris, Muscle tissue; procedure, shortened: as §1
Canis familiaris [18] = experiment: Inotropic activity determined by evaluating the % change in Cardiac out put (CO)at a dose of 300 ug/kg administered intravenously […]; assay type: functional, Canis lupus familiaris; procedure, shortened: as §1
Canis familiaris [19] = experiment: Inotropic activity determined by evaluating the % change in Diastolic Blood Pressure (DBP) at a dose of 1000 ug/kg administered intravenously […]; assay type: functional, Canis lupus familiaris; procedure, shortened: as §1
Canis familiaris [20] = experiment: Inotropic activity determined by evaluating the % change in Diastolic Blood Pressure (DBP) at a dose of 300 ug/kg administered intravenously […]; assay type: functional, Canis lupus familiaris; procedure, shortened: as §1
Canis familiaris [21] = experiment: Inotropic activity determined by evaluating the % change in contractile force (CF) of right ventricle at a dose of 300 ug/kg administered intravenously […]; assay type: functional, Canis lupus familiaris, Heart right ventricle; procedure, shortened: as §1
Canis familiaris [22] = experiment: Inotropic activity determined by evaluating the maximum rate of rise in left ventricular pressure at a dose of 1000 ug/kg administered intravenously […]; assay type: functional, Canis lupus familiaris, Muscle tissue; procedure, shortened: as §1
Canis familiaris [23] = experiment: Inotropic activity determined by evaluating the maximum rate of rise in left ventricular pressure at a dose of 300 ug/kg administered intravenously […]; assay type: functional, Canis lupus familiaris, Muscle tissue; procedure, shortened: as §1
Canis familiaris [24] = experiment: Inotropic activity determined by evaluating the % change in Systolic Blood Pressure (SBP) at a dose of 300 ug/kg administered intravenously […]; assay type: functional, Canis lupus familiaris, Muscle tissue; procedure, shortened: as §1
Canis familiaris [25] = experiment: Inotropic activity determined by evaluating the % change in Systolic Blood Pressure (SBP) at a dose of 1000 ug/kg administered intravenously […]; assay type: functional, Canis lupus familiaris, Muscle tissue; procedure, shortened: as §1
Canis familiaris [26] = experiment: Inotropic activity determined by evaluating the % change in Cardiac out put (CO)at a dose of 1000 ug/kg administered intravenously […]; assay type: functional, Canis lupus familiaris; procedure, shortened: as §1
Canis familiaris [27] = experiment: Inotropic activity determined by evaluating the % change in contractile force (CF) of right ventricle at a dose of 10 ug/kg administered intravenously […]; assay type: functional, Canis lupus familiaris, Heart right ventricle; procedure, shortened: as §1
Canis familiaris [28] = experiment: Inotropic activity determined by evaluating the % change in Heart Rate (HR) at a dose of 10 ug/kg administered intravenously […]; assay type: functional, Canis lupus familiaris; procedure, shortened: as §1
Canis familiaris [29] = experiment: Inotropic activity determined by evaluating the % change in Cardiac out put (CO)at a dose of 10 ug/kg administered intravenously […]; assay type: functional, Canis lupus familiaris; procedure, shortened: as §1
Canis familiaris [30] = experiment: Inotropic activity determined by evaluating the % change in Diastolic Blood Pressure (DBP) at a dose of 10 ug/kg administered intravenously […]; assay type: functional, Canis lupus familiaris; procedure, shortened: as §1
Canis familiaris [31] = experiment: Inotropic activity determined by evaluating the % change in Systolic Blood Pressure (SBP) at a dose of 10 ug/kg administered intravenously […]; assay type: functional, Canis lupus familiaris; procedure, shortened: as §1
Canis familiaris [32] = experiment: Inotropic activity determined by evaluating the maximum rate of rise in left ventricular pressure at a dose of 10 ug/kg administered intravenously […]; assay type: functional, Canis lupus familiaris, Muscle tissue; procedure, shortened: as §1

CC(Nc1ccc(C2=NNC(=O)CC2)cc1)c1ccncc1 (configuration not stated)
ED15 (Canis familiaris [1]): 33 µg

CN(C)c1ccc(CNc2ccc(C3=NNC(=O)CC3)cc2)cc1
ED15 (Canis familiaris [1]): >300 µg

O=C1CCC(c2ccc(NCc3ccncc3)cc2)=NN1
ED15 (Canis familiaris [1]): >300 µg

O=C1CCC(c2ccc(NCc3cccnc3)cc2)=NN1
ED15 (Canis familiaris [1]): 86 µg

O=C1CCC(c2ccc(NCc3ccnc4ccccc34)cc2)=NN1
ED15 (Canis familiaris [1]): >300 µg

CC1CC(c2ccc(Nc3ccncc3)cc2)=NNC1=O.Cl (configuration not stated)
Change of CF (Canis familiaris [2]): 52.9%
ED15 (Canis familiaris [1]): 4.7 µg
Change of DBP (Canis familiaris [3]): -9.8%
Change of HR (Canis familiaris [4]): 17.3%
Change of HR (Canis familiaris [5]): 4.6%
Change of CO (Canis familiaris [6]): 10.3%
Change of DBP (Canis familiaris [7]): -26.1%
ED30 (Canis familiaris [8]): 0.072 mg/kg
Change of SBP (Canis familiaris [9]): -14.6%
Change of CF (Canis familiaris [10]): 22.5%
Change of CO (Canis familiaris [11]): 23.3%
dP/dt (Canis familiaris [12]): 43.8%
dP/dt (Canis familiaris [13]): 24.2%
Change of SBP (Canis familiaris [14]): -5.9%

CCc1cc(O)nnc1-c1ccc(Nc2ccncc2)cc1.Cl
Change of CF (Canis familiaris [15]): 4.2%
ED15 (Canis familiaris [1]): >300 µg
Change of HR (Canis familiaris [16]): -2.9%
Change of HR (Canis familiaris [17]): -0.1%
Change of CO (Canis familiaris [18]): 3.9%
Change of DBP (Canis familiaris [19]): -9.3%
Change of DBP (Canis familiaris [20]): -0.9%
ED30 (Canis familiaris [8]): > 1 mg/kg
Change of CF (Canis familiaris [21]): 2.8%
dP/dt (Canis familiaris [22]): -0.9%
dP/dt (Canis familiaris [23]): 1%
Change of SBP (Canis familiaris [24]): 0.4%
Change of SBP (Canis familiaris [25]): -5%
Change of CO (Canis familiaris [26]): 8.6%

CC1CC(=O)NN=C1c1ccc(Nc2ccccn2)cc1.Cl (configuration not stated)
Change of CF (Canis familiaris [27]): 19.5%
ED15 (Canis familiaris [1]): 3.2 µg
Change of DBP (Canis familiaris [3]): -31%
Change of HR (Canis familiaris [28]): 5.3%
Change of HR (Canis familiaris [5]): 8.9%
Change of CO (Canis familiaris [29]): 12.7%
Change of CO (Canis familiaris [6]): 15.8%
Change of DBP (Canis familiaris [30]): -22.4%
ED30 (Canis familiaris [8]): 0.022 mg/kg
Change of SBP (Canis familiaris [31]): -14.1%
Change of CF (Canis familiaris [10]): 44.4%
dP/dt (Canis familiaris [32]): 19.3%
dP/dt (Canis familiaris [13]): 46.4%
Change of SBP (Canis familiaris [14]): -17.6%

Source: ChEMBL document CHEMBL1123853, “A novel class of cardiotonics. Synthesis and pharmacological properties of [4-(substituted-amino)phenyl]pyridazinones and related derivatives” (1987)
